The target of assay [1] is T1, D(2) dopamine receptor (Homo sapiens, UniProt P14416). Put plainly: Inhibitor constant of compound for high affinity component of [3H]spiroperidol/N-propylnorapomorphine binding to Dopamine receptor D2 in absence of Gpp(NH)p (pretreatment with 100 nM of compound). The method, boiled down:
(§1)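 D2 receptor binding: [3H]spiroperidol displaced by the agonist N-propylnorapomorphine, run without or with Gpp(NH)p (100 μM). The assay was done either with 100 nM test-compound pretreatment or untreated as its control. High- and low-affinity dissociation constants (KH, KL) and receptor fractions (RH, RL, RH/RL) are reported. Values are mean ± SEM of 3–4 separate experiments, each done in duplicate or triplicate.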

Assay [2] deals with T1, D(2) dopamine receptor. The assay can be described thus: Inhibitor constant of compound for high affinity component of [3H]spiroperidol/N-propylnorapomorphine binding to Dopamine receptor D2 in presence of Gpp(NH)p. The gist of the method: as §1
The target of assay [3] is T1, D(2) dopamine receptor. The assay can be described thus: Inhibitor constant of compound for high affinity component of [3H]spiroperidol/N-propylnorapomorphine binding to Dopamine receptor D2 in presence of Gpp(NH)p (pretreatment with 100 nM of compound). The method, boiled down: as §1
Assay [4] addresses T1, D(2) dopamine receptor. The assay can be described thus: Inhibitor constant of compound for low affinity component of [3H]spiroperidol/N-propylnorapomorphine binding to Dopamine receptor D2 in absence of Gpp(NH)p. The gist of the method:
as §1

Assay [5] has as its target T1, D(2) dopamine receptor. The assay can be described thus: Inhibitor constant of compound for low affinity component of [3H]spiroperidol/N-propylnorapomorphine binding to Dopamine receptor D2 in absence of Gpp(NH)p (pretreatment with 100 nM of compound). The method, boiled down:
as §1

Assay [6] deals with T1, D(2) dopamine receptor. The assay can be described thus: Inhibitor constant of compound for low affinity component of [3H]spiroperidol/N-propylnorapomorphine binding to Dopamine receptor D2 in presence of Gpp(NH)p. The gist of the method:
as §1

Assay [7] addresses T1, D(2) dopamine receptor. The assay can be described thus: Percent of Dopamine receptor D2 in high affinity state for the compound in absence of Gpp(NH)p. The gist of the method: as §1
The target of assay [8] is T1, D(2) dopamine receptor. Put plainly: Percent of Dopamine receptor D2 in high affinity state for the compound in absence of Gpp(NH)p (pretreatment with 100 nM of compound). The gist of the method: as §1
Assay [9] addresses T1, D(2) dopamine receptor. The assay can be described thus: Percent of Dopamine receptor D2 in high affinity state for the compound in presence of Gpp(NH)p. The gist of the method:
as §1

The target in assay [10] is T1, D(2) dopamine receptor. Put plainly: Percent of Dopamine receptor D2 in high affinity state for the compound in presence of Gpp(NH)p (pretreatment with 100 nM of compound). The method, boiled down:
as §1

For assay [11], the target named is T1, D(2) dopamine receptor. The assay can be described thus: Percent of Dopamine receptor D2 in low affinity state for the compound in absence of Gpp(NH)p. The method, boiled down: as §1
For assay [12], the target named is T1, D(2) dopamine receptor. Put plainly: Percent of Dopamine receptor D2 in low affinity state for the compound in absence of Gpp(NH)p (pretreatment with 100 nM of compound). The method, boiled down:
as §1

In assay [13] the target is T1, D(2) dopamine receptor. The assay can be described thus: Percent of Dopamine receptor D2 in low affinity state for the compound in presence of Gpp(NH)p. The gist of the method: as §1
The target in assay [14] is T1, D(2) dopamine receptor. The assay can be described thus: Percent of Dopamine receptor D2 in low affinity state for the compound in presence of Gpp(NH)p (pretreatment with 100 nM of compound). The gist of the method:
as §1

The target in assay [15] is T1, D(2) dopamine receptor. The assay can be described thus: Inhibitor constant of compound for high affinity component of [3H]spiroperidol/N-propylnorapomorphine binding to Dopamine receptor D2 in absence of Gpp(NH)p. The gist of the method:
as §1

Assay [16] relates to Rattus norvegicus. Put plainly: Percent increase in apomorphine induced rotational behavior in the 6-hydroxydopamine lesioned rat model of hemiparkinsonism by 0.01 mg/Kg of compound given intraperitoneally. The assay is classed as functional. The gist of the method:
(§2)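 Rats with a unilateral 6-hydroxydopamine lesion of the substantia nigra received the test compound ip (0.00001–1 mg/kg) together with apomorphine (0.25 mg/kg, ip), n = 4. Contralateral rotations were counted over 10 min and expressed as percent change from the control rotational response, mean ± SEM.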

The target in assay [17] is T1, D(2) dopamine receptor. Put plainly: Ratio of the high affinity state over low affinity state of dopamine D2 receptor in the absence of Gpp(NH)p. The method, boiled down: as §1
Assay [18] concerns the target T1, D(2) dopamine receptor. Put plainly: Ratio of the high affinity state over low affinity state of dopamine D2 receptor in the absence of Gpp(NH)p. (pretreatment with 100 nM of compound). The method, boiled down:
as §1

The target of assay [19] is T1, D(2) dopamine receptor. Put plainly: Ratio of the high affinity state over low affinity state of dopamine D2 receptor in the presence of Gpp(NH)p. The gist of the method:
as §1

The target of assay [20] is T1, D(2) dopamine receptor. Put plainly: Ratio of the high affinity state over low affinity state of dopamine D2 receptor in the presence of Gpp(NH)p. (pretreatment with 100 nM of compound). The method, boiled down:
as §1

The test system of assay [21] is Rattus norvegicus. The assay can be described thus: Percent increase in apomorphine induced rotational behavior in the 6-hydroxydopamine lesioned rat model of hemiparkinsonism by 0.001 mg/Kg of compound given intraperitoneally. Type of assay: functional. The gist of the method:
as §2

Where “and” joins values, the source holds several entries; their conditions need not be identical. Identical values can stand only once. Peptide text beside a SMILES is read from it.

T1 sequence (P14416 whole entry): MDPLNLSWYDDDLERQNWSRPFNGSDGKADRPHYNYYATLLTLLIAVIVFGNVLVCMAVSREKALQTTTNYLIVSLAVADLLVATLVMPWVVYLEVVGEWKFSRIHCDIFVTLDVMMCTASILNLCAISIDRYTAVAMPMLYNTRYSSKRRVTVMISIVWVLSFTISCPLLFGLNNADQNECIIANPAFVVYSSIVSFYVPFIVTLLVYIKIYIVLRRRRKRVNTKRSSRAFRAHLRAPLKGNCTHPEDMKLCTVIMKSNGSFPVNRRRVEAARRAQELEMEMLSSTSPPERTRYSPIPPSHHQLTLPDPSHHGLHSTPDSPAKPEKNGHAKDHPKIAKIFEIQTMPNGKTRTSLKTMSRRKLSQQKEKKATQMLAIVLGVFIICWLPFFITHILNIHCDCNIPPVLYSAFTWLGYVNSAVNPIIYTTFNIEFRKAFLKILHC

For orientation: Ki means the dissociation constant of the complex between target and ligand, obtained from inhibition or displacement. For `NC(=O)C1CCS[C@@H]2C[C@]3(CCCN3C(=O)[C@@H]3CCCN3)C(=O)N12` (some centres undefined), the Ki at D(2) dopamine receptor [1] is 0.031 nM; at D(2) dopamine receptor [2], 0.122 nM; at D(2) dopamine receptor [3] it was 0.064 nM; at D(2) dopamine receptor [4], 196 nM; at D(2) dopamine receptor [5], 168 nM; on D(2) dopamine receptor [6] it was 246 nM and 202 nM. Moreover, at D(2) dopamine receptor [15], the Ki was found to be 0.071 nM. The RH was 52% on D(2) dopamine receptor [7], 64% at D(2) dopamine receptor [8], 15% on D(2) dopamine receptor [9] and 53% on D(2) dopamine receptor [10]. In addition, the RL stood at 48% on D(2) dopamine receptor [11], 36% on D(2) dopamine receptor [12], 85% at D(2) dopamine receptor [13] and 47% at D(2) dopamine receptor [14]. In addition, the Activity with Rattus norvegicus [16] was 95%. In addition, the RH/RL at D(2) dopamine receptor [17] worked out at 1.08; on D(2) dopamine receptor [18] it was 1.77; at D(2) dopamine receptor [19], 0.17; on D(2) dopamine receptor [20], 1.12.
As to `CC(C)C[C@H](NC(=O)[C@@H]1CCCN1)C(=O)NCC(N)=O` (H-Pro-Leu-Gly-NH2), the Ki on D(2) dopamine receptor [1] is 0.04 nM; on D(2) dopamine receptor [2] it was 0.13 nM; on D(2) dopamine receptor [3], 0.06 nM; at D(2) dopamine receptor [4], 73.2 nM; at D(2) dopamine receptor [5] it was 60.1 nM; on D(2) dopamine receptor [6], 60 nM and 78 nM. In addition, the inhibition constant (Ki) at D(2) dopamine receptor [15] turned out to be 0.09 nM. In addition, the RH on D(2) dopamine receptor [7] was 49%; at D(2) dopamine receptor [8] it was 61%; at D(2) dopamine receptor [9], 19%; on D(2) dopamine receptor [10], 32%. In addition, the RL on D(2) dopamine receptor [11] came to 51%; on D(2) dopamine receptor [12], 41%; at D(2) dopamine receptor [13], 82%; on D(2) dopamine receptor [14], 72%. Besides, the RH/RL at D(2) dopamine receptor [17] turned out to be 0.96; at D(2) dopamine receptor [18], 1.48; on D(2) dopamine receptor [19] it was 0.23; at D(2) dopamine receptor [20] it was 0.44.
In the case of `NC(=O)[C@H]1CS[C@@H]2CC[C@]3(CCCN3C(=O)[C@@H]3CCCN3)C(=O)N12`, the Ki at D(2) dopamine receptor [1] is 0.05 nM; at D(2) dopamine receptor [2], 0.196 nM; on D(2) dopamine receptor [3] it was 0.09 nM; at D(2) dopamine receptor [4], 190 nM; at D(2) dopamine receptor [5], 188 nM; on D(2) dopamine receptor [6] it was 260 nM and 211 nM. The molecule further returned a Ki on D(2) dopamine receptor [15] of 0.067 nM. The RH at D(2) dopamine receptor [7] stood at 53%; at D(2) dopamine receptor [8] it was 68%; at D(2) dopamine receptor [9], 17%; at D(2) dopamine receptor [10], 55%. Further, the RL at D(2) dopamine receptor [11] amounted to 47%; on D(2) dopamine receptor [12], 32%; on D(2) dopamine receptor [13], 83%; at D(2) dopamine receptor [14], 45%. Also, in the assay with Rattus norvegicus [21], the Activity was 88%. Moreover, the RH/RL at D(2) dopamine receptor [17] amounted to 1.13; at D(2) dopamine receptor [18] it was 2.12; at D(2) dopamine receptor [19], 0.2; at D(2) dopamine receptor [20], 1.22.

Source of the values: ChEMBL document CHEMBL1132286, “Design, synthesis, and dopamine receptor modulating activity of spiro bicyclic peptidomimetics of L-prolyl-L-leucyl-glycinamide” (J Med Chem, 1999).
